Laboratory results from the RNAGym collection of RNA variant scans (doi:10.1126/science.aae0568).
This sample holds only a part of the variants without activity.

B1: tRNA (parent)
chain: GUUCCGUUGGCGUAAUGGUAACGCGUCUCCCUCCUAAGGAGAAGACUGCGGGUUCGAGUCCCGUACGGAACG

Variants of: B1
Assay: yeast fitness relative to wild type (ratio to wild type); higher = fitter; tRNA-Arg(CCU), competitive growth, 37 C, YPD
Summary of the method: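 Variants of the tRNA-Arg(CCU) gene were chemically synthesised with a 3% per-site mutation rate across 69 sites and placed at the native genomic locus in Saccharomyces cerevisiae. Six parallel replicates of the pooled strains were competed in YPD at 37°C for 24 hours, and gene amplicons from the start and end populations were read by 100-nucleotide paired-end sequencing. Darwinian fitness relative to wild type was derived from changes in genotype frequencies. Genotypes required ≥ 100 starting reads, and estimates < 0.5 were set to 0.5.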

Variant	yeast fitness
C27U C34G	0.698
C27U C34A	0.728
C27U C33G G39A A43G A57G C61U C62U	≤ 0.5
U28A U35C	0.753
C27U U28G C33G A36G	≤ 0.5
U28A A57C C66G	≤ 0.5
U28A C33G A43C C61U A69U	≤ 0.5
U28A C34U C61U	0.554
U28A C34U A45U C62A	≤ 0.5
C27U C29U C49U	0.71
C27U C29U C49G	≤ 0.5
C27U U47A C61A A65G	≤ 0.5
U28A C30U A40G U54G	≤ 0.5
C27U U28G C31A C46U	≤ 0.5
C27U C30U C62A	0.564
U28A	0.892
U28C	0.981
U28C A70G	0.92
U28A C61A	0.612
U28A G48A C61A	≤ 0.5
U28C A45G C66U	0.72
C27U C29U	0.792
C27U C29A	0.737
C27U G44A C49U G52A A57C	≤ 0.5

Variant	yeast fitness
C27U U47C G63A C66U	≤ 0.5
C27U C29G A42G	≤ 0.5
U28A G48A G58C C66G	≤ 0.5
U28C A37C A40U G50A C60G	≤ 0.5
C27U C34G A40G C46G C49A U59C	≤ 0.5
C27U C33G C34U C61U G67A G68C	≤ 0.5
U28A C29A C46U C55G	≤ 0.5
C27U C34G C62A	0.586
U28C C29G C33A G68C	≤ 0.5
U28C A45U A70U	0.773
U28A A36C A45G	≤ 0.5
C27U C31G A43C C49G G52C U59A	0.54
C27U C31G A43C C49G G52C U59G	≤ 0.5
U28A G52A	0.705
C27U C31G A43C C49G G52C	≤ 0.5
U28A C34U	0.553
C27U C31G A69U	0.624
C27U C49A U64C	0.756
C27U U59C A69U	0.795
C27U C33U C60G	0.628
U28C A37G	0.724
U28C A37C	0.786
C27U U47A	0.721
C27U U47C	0.975

Variant	yeast fitness
C27U U47G	0.621
U28A C31G U35C U47C C60U C61U	≤ 0.5
C27U C33A C60U C62G	≤ 0.5
C27U G63C	0.715
C27U U59A A65U	≤ 0.5
U28A G52A A57U C60U A65G G68A	0.59
U28A G39A C46A A57C	≤ 0.5
C27U U35C A36G	0.566
C27U G52C C60U	0.521
C27U C46A	0.942
C27U C46U	0.978
C27U C46G	1.04
U28A G48A C60G	≤ 0.5
C27U C33U A40C C55A	≤ 0.5
U28A C33G	0.618
U28C C29A C31G C55A G58A	≤ 0.5
C27U C46G C66G A69G	≤ 0.5
U28A G68C	0.707
U28A G68U	0.762
C27U C30U U53A	0.62
U28A C30U C66U	≤ 0.5
U28C A65C	0.85
U28A G44A G50A A57G G68C	≤ 0.5
U28A A40G G51C U54A G58C	0.582

Variant	yeast fitness
C27U C29A C55G A65G	≤ 0.5
U28A C29U A45C	0.522
U28A A37U	0.73
C27U C46U G67U	0.626
C27U U28G A40C C46A C49U	0.995
C27U G38A C61U C66A	≤ 0.5
U28A A45C C46G G67A	0.532
C27U U54C G67C	0.54
U28A C29G G44C A65U	0.935
U28A C29U A37G G52C	≤ 0.5
U28A U47G	0.535
U28A U47C	0.858
C27U U64C C66A	≤ 0.5
C27U C60U C66U	0.695
C27U C62U A65U	0.718
C27U C60U	0.849
C27U C60A	0.552
C27U U28A U32A C34U A36C C55A A70G	0.539
C27U G58C U59C A70G	≤ 0.5
U28A A43U U53A	≤ 0.5
U28C A45G	0.948
U28A C49U U54G	≤ 0.5
C27U G48A U59A	0.684
U28C A36G G41A A42C	≤ 0.5

Variant	yeast fitness
C27U G39A G41A A69U	0.674
C27U U53A	0.628
C27U C30G A40G G51C U64C	≤ 0.5
U28A U32A C55G	≤ 0.5
C27U G38C G44C	0.531
C27U C29G C46A	0.539
C27U C33G A43G A45C C55A	≤ 0.5
C27U C33G A43G U53C A57G C61U C62U A70G	≤ 0.5
C27U C29G C55U A65G C66A	≤ 0.5
U28A C34A A40G C66A	≤ 0.5
U28A G38A C55G	≤ 0.5
C27U C30U U53A A69C	0.507
U28A C49A A65C	0.528
C27U C29U A36C	≤ 0.5
U28A U59A	0.633
U28A U59C	0.647
C27U C29U C49G A69G	≤ 0.5
U28A C49G	0.818
U28A C49U	0.804
U28A C49A	0.644
U28C A69U	0.893
U28A G58U A65C	≤ 0.5
C27U U32C G41A A42U G44A C46U G58A C60U	≤ 0.5
C27U C34G A45U	0.511

Variant	yeast fitness
C27U U47C A69U	0.838
U28C C29G C49U	≤ 0.5
C27U G44C A65U	0.691
U28A A40G G51C U54A G58C C66U	≤ 0.5
U28A G56A C62A	0.582
C27U C55A	0.583
C27U C55G	0.675
U28A C33G A43C G63A	0.524
U28A U32G A69U	≤ 0.5
U28A A45C	0.79
C27U C49U	1
U28A C31G U35C C60U C61U	≤ 0.5
C27U C33G A43G A57G C61U C62U	0.509
U28A G41A	0.697
U28A U32G A65U	≤ 0.5
U28A A42C C49G C62U	0.585
U28A A36U	0.564
U28A A36G	0.73
U28A A43C A57C	0.608
C27U G56C C66U	≤ 0.5
C27U U32C G41A C55A G63C	≤ 0.5
C27U U32C A70C	0.68
C27U G44C G68A	0.666
C27U C30U U53A C66U	≤ 0.5

Variant	yeast fitness
U28A C34G G39C A57G C66U	≤ 0.5
C27U C31A G44C A70G	≤ 0.5
U28A G38A	0.772
U28A G38C	0.541
U28A C49U U54G C62U	≤ 0.5
U28C C29U	0.806
C27U C34U G44A	≤ 0.5
C27U G39C C49U	≤ 0.5
U28C A40G A70C	0.576
U28A C62U	0.86
C27U C62U A70C	0.756
C27U G48A C49U A65G	0.714
C27U C34G A37C	≤ 0.5
C27U G51A U53A G63C	≤ 0.5
C27U G67A	1.02
U28C A57U	0.823
C27U C30G U32C A70U	0.585
C27U G38A G48C	0.562
C27U C55U G56A A57C	0.526
C27U C33G C34G G44A G50A G52A G56A	≤ 0.5
U28C A40G G51C A65U	0.545
C27U G39C C49U G63C	≤ 0.5
U28A C46G G56A	0.676
